According to article PMC10521327 (Journal of the American Chemical Society, 2023):
Like-named read-outs stand apart in the source and are kept apart here.

What was measured:
[1] = tested on: A2780 (Ovary); experiment: Resazurin antiproliferative assay, 72 h; assay type: cell-based; conditions: read-out: IC50 A2780 (Ovary)
Procedure, shortened: (§1)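 Cells were incubated with test compound for 72 h. Viability was read by the fluorescence-based resazurin assay (reduction to resorufin), chosen because formazan absorbance (400–800 nm) interferes with colorimetric probes. IC50 values were derived for each line. The panel was cancer lines plus MRC-5 normal lung fibroblasts.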

[2] = tested on: MDA-MB-231 (Breast); experiment: Resazurin antiproliferative assay, 72 h; assay type: cell-based; conditions: read-out: IC50 MDA-MB-231 (Breast)
Procedure, shortened: as §1

[3] = tested on: Caco-2 (Colon); experiment: Resazurin antiproliferative assay, 72 h; assay type: cell-based; conditions: read-out: IC50 Caco-2 (Colon)
Procedure, shortened: as §1

[4] = tested on: A549 (Lung); experiment: Resazurin antiproliferative assay, 72 h; assay type: cell-based; conditions: read-out: IC50 A549 (Lung)
Procedure, shortened: as §1

[5] = tested on: MRC-5 (Normal lung); experiment: Resazurin antiproliferative assay, 72 h; assay type: cell-based; conditions: read-out: IC50 MRC-5 (Normal lung), mean ± SDM, n=3
Procedure, shortened: as §1

[6] = tested on: tested cancer cell lines (A2780, MDA-MB-231, Caco-2, A549); experiment: Resazurin antiproliferative assay, summary over the cancer cell panel; assay type: cell-based; conditions: 72 h, read-out: IC50 range in the tested cancer cell lines
Procedure, shortened: as §1

[7] = In vitro calcein competition for Fe; conditions: 50 mM HEPES buffer pH 7.4 and MeOH 3:1 v/v
Procedure, shortened: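 Cell-free competition: calcein was quenched with Fe(II) (1.0 equiv) in 50 mM HEPES pH 7.4/MeOH (3:1 v/v). Test compound was then added, and recovery of calcein fluorescence was taken as displacement of iron from the probe.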

[8] = tested on: A2780 ovarian cancer cells; experiment: Cell cycle distribution by flow cytometry; assay type: cell-based; conditions: A2780, 40 μM, 24 h
Procedure, shortened: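 A2780 cells were treated with test compound at 40 μM for 24 h, then analysed by flow cytometry for cell-cycle phase distribution. Triplicate experiments; mean ± standard deviation; t-tests against DMSO vehicle only.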

[9] = tested on: A2780 ovarian cancer cells; experiment: Apoptotic cell death by flow cytometry; assay type: cell-based; conditions: A2780, 40 μM, 48 h
Procedure, shortened: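 A2780 ovarian cancer cells were exposed to test compound (40 μM) for 48 h. Flow cytometry then scored the fractions of cells in early and late apoptosis. Runs were in triplicate, reported as mean ± standard deviation, with t-tests against DMSO vehicle.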

[10] = tested on: A2780 ovarian cancer cells; experiment: Intracellular calcein assay; assay type: cell-based; conditions: A2780, 40 μM, 24 h
Procedure, shortened: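 Calcein-AM delivered calcein to the cytosol, where it is partly quenched by labile iron. Cells were incubated with test compound (40 μM), and the rise in calcein fluorescence was measured against DMSO vehicle. A2780 cells were sampled after 1, 3 and 24 h. Triplicate; mean ± standard deviation; t-tests.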

[11] = tested on: MRC-5 normal lung fibroblasts; experiment: Intracellular calcein assay; assay type: cell-based; conditions: MRC-5, 40 μM, 24 h
[12] = tested on: transferrin receptor 1 (TfR1); experiment: Western blot of TfR1 expression in A2780 cells; assay type: cell-based; conditions: A2780, 40 μM, 24 h
Procedure, shortened: (§2)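 Cells were treated with test compound for 24 h; A2780 cells were treated at 40 μM. Lysates were analysed by Western blot for TfR1 and ferritin heavy chain, with β-actin as loading control. n=4; t-tests against DMSO vehicle. Ferric ammonium citrate supplementation served as an iron-replete comparison in A2780.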

[13] = tested on: ferritin heavy chain (ferritin H); experiment: Western blot of ferritin H expression in A2780 cells; assay type: cell-based; conditions: A2780, 40 μM, 24 h
Procedure, shortened: as §2

[14] = tested on: transferrin receptor 1 (TfR1); experiment: Western blot of TfR1 expression in MRC-5 cells; assay type: cell-based; conditions: MRC-5, 24 h
Procedure, shortened: as §2

[15] = tested on: ferritin heavy chain (ferritin H); experiment: Western blot of ferritin H expression in MRC-5 cells; assay type: cell-based; conditions: MRC-5, 24 h
Procedure, shortened: as §2

[16] = tested on: A2780 cells; assay type: cell-based; conditions: A2780, 40 μM, 48 h, FAC (50 μM) or holo-Tf (50 μM)
[17] = Distribution coefficient by shake-flask method; assay type: physicochemical; conditions: octanol and PBS (pH 7.4), HPLC
[18] = Stability / reduction kinetics in fetal bovine serum by HPLC; assay type: in vitro ADME
[19] = resazurin assay, 72 h, mean ± SDM, n=3

Molecule `O=C(O)c1ccc(-n2nc(-c3ccccc3O)nc2-c2ccccc2O)cc1` [DFX, deferasirox] has an IC50 ([1]; Homo sapiens, A2780, 72 h) of 15 ± 1 µM, an IC50 ([2]; Homo sapiens, MDA-MB-231, 72 h) of 17 ± 1 µM and an IC50 ([3]; Homo sapiens, Caco-2, 72 h) of 67 ± 2 µM. The IC50 ([4]; Homo sapiens, A549, 72 h) was 21 ± 3 µM, the IC50 [5] was 220 ± 20 µM and the IC50 [6] was 15 to 67 µM. For the same molecule, the “Restoration of calcein fluorescence (displacement of Fe(II) from calcein)” value [7] was “fully restore its initial fluorescence”, the “Effect on cell cycle distribution” value [8] was “S-phase arrest” and the “Cells in late apoptosis” value [9] was 42%. For the same molecule, the “Increase of calcein fluorescence” value [10] was ~ 54%, the “Increase of calcein fluorescence” value [11] was ~ 34% and the TfR1 expression level [12] was “increase of TfR1 expression”. The “Ferritin H expression level” value [13] was “degradation of ferritin”, the TfR1 expression level [14] was “maintained similar effects, albeit less pronounced” and the “Ferritin H expression level” value [15] was “maintained similar effects, albeit less pronounced”. For the same molecule, the “Effect of iron supplementation on cytotoxicity” value [16] was “could be rescued by iron supplementation”.

In the case of `Cc1nc(-[n+]2nc(-c3ccccc3)nn2-c2ccccc2)sc1C.[Br-]` [MTT], the “Log Do/pH7.4” value [17] is reported as 0.1, the “Half-life t1/2 in serum” value [18] is reported as greater than 24 h and the “Stability (serum, 24 h), remaining” value ([18]; 24 h) is reported as 58%. It also gave an IC50 [1, 19] of 45 ± 9 µM, an IC50 [2, 19] of 48 ± 7 µM and an IC50 [3, 19] of 92 ± 7 µM. It also gave an IC50 [4, 19] of 44 ± 9 µM and an IC50 [5] of 32 ± 5 µM.

For `O=C(O)CC(O)(CC(=O)O)C(=O)O` [citric acid], the “Restoration of calcein fluorescence (displacement of Fe(II) from calcein)” value [7] was “fail to displace calcein-bound iron(II)”.

In the case of ferric ammonium citrate [FAC], the TfR1 expression level [12] is reported as “decrease of TfR1”, the “Ferritin H expression level” value [13] is reported as “increase of ferritin H levels” and the TfR1 expression level [14] is reported as “maintained similar effects, albeit less pronounced”. The “Ferritin H expression level” value [15] was “maintained similar effects, albeit less pronounced”.
